Consider four compounds from ChEMBL document CHEMBL1157474, “[11C]cyclopropyl-FLB 457: a PET radioligand for low densities of dopamine D2 receptors” (Bioorg Med Chem, 2008).

As a reminder, the logD is the decadic logarithm of the distribution of all forms, ionised or not, between an organic phase and buffer at a given pH. By Ki is commonly meant the equilibrium dissociation constant of an inhibitor or competing ligand from its target.

The nature of data set [1]: Lipophilicity, log D at pH 7.4 by shake flask method. The format is physicochemical. Conditions: buffer. In a few lines:
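Shake-flask logD at pH 7.4: tracer in 1-octanol/phosphate buffer (pH 7.4), shaken 3 min; buffer replaced and repeated. Four octanol portions re-extracted with buffer (vortex 2 min, centrifuge 4 min at 2000 x g); both layers counted; D = octanol cpm/mL over buffer cpm/mL.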

Data set [2] has as its system Macaca fascicularis. Description: Binding affinity to dopamine D2 receptor in iv dosed cynomolgus monkey brain cerebellum pretreated with raclopride by PET. It counts as organism-based. Conditions: tested as the 11C-labelled form.
Data set [3] concerns Macaca fascicularis. Description: Binding affinity to dopamine D3 receptor in iv dosed cynomolgus monkey brain cerebellum pretreated with raclopride by PET. The format is organism-based. The conditions noted are these: tested as the 11C-labelled form.
In a further data set the target is D(2) dopamine receptor (Homo sapiens, UniProt P14416). The experiment in a line: Binding affinity to dopamine D2 receptor.
The test system of a further data set is Brain. The experiment in a line: Drug uptake in iv dosed cynomolgus monkey brain after 7.5 mins by PET. The format is ADME, organism-based, Macaca fascicularis. Conditions: in vivo, 0.125 h. In a few lines: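 Ketamine/xylazine-anaesthetized cynomolgus monkeys given 56.2 ± 0.2 MBq [11C] tracer i.v. bolus over 5 sec into sural vein; 3D PET to 93 min. Whole-brain %ID = whole-brain ROI radioactivity concentration × ROI volume (~65 mL) / injected radioactivity × 100, plotted versus time; brain activity assumed unchanged radioligand.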

Data set [4] can be described thus: Ratio of drug uptake in cerebellum to frontal cortex in iv dosed cynomolgus monkey by PET. Conditions: in vivo. It counts as ADME, organism-based, Macaca fascicularis.
Data set [5] can be described thus: Protein binding in cynomolgus monkey plasma at 10 MBq in presence of raclopride. It counts as ADME, cell-free, Macaca fascicularis. The conditions noted are these: read-out: PPB (converted). The gist of the method: (§1)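 Monkey plasma (baseline or after raclopride pretreatment) mixed with tracer (~10 MBq) for 10 min at room temperature, then ultrafiltered (YM-30 membrane) by centrifugation; filtrate counted versus incubate. Duplicates; corrected for membrane binding using 0.9% NaCl controls.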

Data set [6] can be described thus: Metabolic stability in cynomolgus monkey plasma after 45 mins. It counts as ADME, cell-free, Macaca fascicularis. Conditions: read-out: Stability. In a few lines:
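Monkey femoral vein blood drawn at 4, 15, 30, 45 min post-injection; plasma deproteinized with acetonitrile, centrifuged at 2000 x g, supernatant run on reverse-phase C18 radio-HPLC with acetonitrile/0.01 M phosphoric acid gradient, 6 mL/min; parent fraction versus polar metabolites; recovery checked by NaI well counting.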

The nature of data set [7]: Ratio of drug uptake in occipital cortex to cerebellum in iv dosed cynomolgus monkey by PET. Conditions: in vivo.
A short description of data set [8]: Ratio of drug uptake in cerebellum to pallidum in iv dosed cynomolgus monkey after 84 mins by PET. The format is ADME, organism-based, Macaca fascicularis. Conditions: in vivo, 1.4 h. The gist of the method:
(§2)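 Baseline PET in ketamine/xylazine-anaesthetized cynomolgus monkeys after i.v. bolus of 56.2 ± 0.2 MBq tracer, scanned to 93 min. Regional radioactivity expressed as %SUV; region-to-cerebellum ratios taken at 84 min, cerebellum serving as reference region for free plus non-specific binding.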

Data set [9] can be described thus: Ratio of drug uptake in cerebellum to parietal cortex in iv dosed cynomolgus monkey by PET. The format is ADME, organism-based, Macaca fascicularis. The conditions noted are these: in vivo.
Data set [10] in a line: Ratio of drug uptake in cerebellum to temporal cortex in iv dosed cynomolgus monkey by PET. It counts as ADME, organism-based, Macaca fascicularis. The conditions noted are these: in vivo.
Data set [11] can be described thus: Ratio of drug uptake in cerebellum to putamen in iv dosed cynomolgus monkey after 84 mins by PET. The format is ADME, organism-based, Macaca fascicularis. Conditions: in vivo, 1.4 h. In a few lines: as §2
Data set [12] is described as follows: Protein binding in cynomolgus monkey plasma at 10 MBq. Conditions: read-out: PPB (converted). The format is ADME, cell-free, Macaca fascicularis. The gist of the method:
as §1

The nature of data set [13]: Ratio of drug uptake in cerebellum to thalamus in iv dosed cynomolgus monkey by PET. The format is ADME, organism-based, Macaca fascicularis. Conditions: in vivo.
The nature of data set [14]: Ratio of drug uptake in cerebellum to caudate nucleus in iv dosed cynomolgus monkey after 84 mins by PET. The format is ADME, organism-based, Macaca fascicularis. The conditions noted are these: in vivo, 1.4 h. The gist of the method:
as §2

Chain of D(2) dopamine receptor (P14416 whole entry): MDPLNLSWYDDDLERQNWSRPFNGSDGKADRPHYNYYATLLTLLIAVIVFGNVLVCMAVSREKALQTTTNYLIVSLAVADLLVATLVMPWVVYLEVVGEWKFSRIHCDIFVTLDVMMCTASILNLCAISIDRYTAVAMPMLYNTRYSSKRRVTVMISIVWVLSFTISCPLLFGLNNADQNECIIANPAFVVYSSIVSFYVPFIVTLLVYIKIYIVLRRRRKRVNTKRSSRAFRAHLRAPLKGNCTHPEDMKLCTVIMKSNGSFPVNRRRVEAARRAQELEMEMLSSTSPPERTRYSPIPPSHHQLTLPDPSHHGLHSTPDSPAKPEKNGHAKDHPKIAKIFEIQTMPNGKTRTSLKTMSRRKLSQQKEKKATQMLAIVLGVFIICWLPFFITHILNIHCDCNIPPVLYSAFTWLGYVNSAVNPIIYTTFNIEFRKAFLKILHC

In the case of `CCN1CCC[C@H]1CNC(=O)c1cc(Br)cc(OC)c1O[11CH3]`, the logD in [1] is 1.33.
On to `COc1cc(Br)cc(C(=O)NC[C@@H]2CCCN2CC2CC2)c1OC`, for which the Activity with Macaca fascicularis [2] and in the data set with Macaca fascicularis [3] was 50% throughout.
For the compound `CCN1CCC[C@H]1CNC(=O)c1cc(Br)cc(OC)c1OC`, the affinity at D(2) dopamine receptor, expressed as Ki, was 3 pM.
On to `COc1cc(Br)cc(C(=O)NC[C@@H]2CCCN2CC2CC2)c1O[11CH3]`, for which, in the data set on Brain, the Drug uptake is 4.4 %ID. The Ratio worked out at 3.24 in data set [4]; 2.08 in data set [7]; 5.4 in data set [8]; 2.98 in data set [9]; 2.59 in data set [10]; 7.61 in [11]. For the same compound, the results for the Ratio in data set [13] and in [14] were 3.7 and 6.6, respectively. Further, in [1], the logD came to 1.82. Moreover, the fraction unbound at 10 MBq in data set [5] was 0.64; in data set [12], 0.68. In addition, in data set [6], the remaining at 0.75 h turned out to be 60%.
